The nature of series [1]: Prodrug conversion in buffer assessed as half life of cyclization at pH 5.5. Type of series: physicochemical.
Series [2] is described as follows: Prodrug conversion in buffer assessed as half life of cyclization at pH 7 to 7.5. Type of series: physicochemical.
A short description of series [3]: Prodrug conversion in buffer assessed as half life of cyclization at pH 2.5. The series is classed as physicochemical.
Series [4] is described as follows: Prodrug conversion in buffer assessed as half life of cyclization at pH 5. Type of series: physicochemical.
A short description of series [5]: Prodrug conversion in buffer assessed as half life of cyclization at pH 3.44. The series is classed as physicochemical.
Series [6] in a line: Prodrug conversion assessed as Clostridium perfringes azoreductase-mediated reduction after 6 hrs at pH 7.4. Type of series: ADME. Particulars: clostridium perfringens, pH 7.4, 6 h; call rule not given here. The gist of the method:
(§1)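 Prodrugs incubated anaerobically with a suspension of azoreductase-producing Clostridium perfringens at 37 °C, pH 7.4, sampled over 24 h. Progress curves tracked loss of prodrug and appearance of budesonide and linker byproducts (the dihydroquinolone or 3,3-dimethyl-1,3-dihydro-indol-2-one). Assay conditions follow the group's earlier method.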

Series [7] is described as follows: Chemical stability in simulated doudenal juice up to 24 hrs. The series is classed as physicochemical. The gist of the method:
(§2)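 Prodrug incubated in simulated duodenal or gastric juice at 37 °C and followed for up to 24 h to see whether it stays intact.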

Series [8] is described as follows: Chemical stability in simulated gastric juice up to 24 hrs. Type of series: physicochemical. Particulars: simulated gi fluid. The gist of the method: as §2
The nature of series [9]: Drug metabolism assessed as Clostridium perfringes azoreductase-mediated hydrolysis at pH 7.4. The series is classed as ADME. Particulars: clostridium perfringens.
Series [10] can be described thus: Prodrug conversion assessed as Clostridium perfringes azoreductase-mediated budesonide formation at pH 7.4. Type of series: ADME. Particulars: clostridium perfringens. The gist of the method: as §1
Series [11] is described as follows: Drug metabolism assessed as Clostridium perfringes azoreductase-mediated hydrazine reoxidation to parent azo compound formation at pH 7.4 by HPLC analysis. The series is classed as ADME. The following applies: clostridium perfringens.
A short description of series [12]: Drug metabolism assessed as Clostridium perfringes azoreductase-mediated hydrazine formation at pH 7.4 by HPLC analysis. The following applies: clostridium perfringens. Type of series: ADME.
The nature of series [13]: Drug metabolism assessed as Clostridium perfringes azoreductase-mediated cyclization to dihydroquinolone at pH 7.4. The series is classed as ADME. The following applies: clostridium perfringens. A digest of the protocol:
as §1

In the case of `CCCC1O[C@@H]2C[C@H]3[C@@H]4CCC5=CC(=O)C=C[C@]5(C)[C@H]4[C@@H](O)C[C@]3(C)[C@]2(C(=O)COC(=O)CCc2ccccc2N)O1` (mixture of isomers), the t1/2 in series [1] worked out at 73.2 min; in series [2] it was 201 min; in series [3], 25.9 min; in series [4], 52.7 min; in series [5], 29.3 min.

Consider `CCCC1O[C@@H]2C[C@H]3[C@@H]4CCC5=CC(=O)C=C[C@]5(C)[C@H]4[C@@H](O)C[C@]3(C)[C@]2(C(=O)COC(=O)CCc2ccccc2/N=N/c2ccc(O)c(C(=O)O)c2)O1` (mixture of isomers), for which the Drug metabolism result in [6] is listed as “Active”; in series [9], “Not Active”; in series [10] it was “Active”. For the same compound, the Stability entry in series [7] and in series [8] was “Stable” each time.

Regarding `CCCC1O[C@@H]2C[C@H]3[C@@H]4CCC5=CC(=O)C=C[C@]5(C)[C@H]4[C@@H](O)C[C@]3(C)[C@]2(C(=O)COC(=O)CCc2ccccc2/N=N/c2ccc(C(=O)O)cc2)O1` (mixture of isomers), the Drug metabolism result is reported as “Not Active” in series [6], “Active” in [11], “Active” in series [12] and “Not Active” in series [10]. The Stability result in series [7] and in series [8] was “Stable” each time.

In the case of `CCCC1O[C@@H]2C[C@H]3[C@@H]4CCC5=CC(=O)C=C[C@]5(C)[C@H]4[C@@H](O)C[C@]3(C)[C@]2(C(=O)COC(=O)C(C)(C)c2ccccc2/N=N/c2ccc(O)c(C(=O)O)c2)O1` (mixture of isomers), the Drug metabolism entry in [13], in [6] and in [10] was “Active” each time. The Stability entry in series [7] and in series [8] was “Stable” each time.

The values above are taken from ChEMBL document CHEMBL2203063, “Azo-reductase activated budesodine prodrugs for colon targeting” (Bioorg Med Chem Lett, 2012).
